Calls of active or inactive are those of the source. No cut-off for these calls is given here.
Tests used:
[1] = target: Histone deacetylase 4 (Homo sapiens) (UniProt P56524); test: Inhibition of HDAC4 (unknown origin) using Fluor de Lys substrate by fluorescence assay relative to control
Summary of the method: (§1)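 Recombinant HDAC isoform assays run by a contract lab. Compounds in DMSO, 10-dose IC50 mode, 3-fold serial dilution from 50 μM. Duplicate runs; IC50 from curve fitting.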

[2] = target: Protein deacetylase HDAC6 (Homo sapiens) (UniProt Q9UBN7); test: Inhibition of HDAC6 (unknown origin) using Fluor de Lys substrate by fluorescence assay relative to control; summary of the method: as §1
Chain of Protein deacetylase HDAC6 (Homo sapiens) (Q9UBN7 whole entry): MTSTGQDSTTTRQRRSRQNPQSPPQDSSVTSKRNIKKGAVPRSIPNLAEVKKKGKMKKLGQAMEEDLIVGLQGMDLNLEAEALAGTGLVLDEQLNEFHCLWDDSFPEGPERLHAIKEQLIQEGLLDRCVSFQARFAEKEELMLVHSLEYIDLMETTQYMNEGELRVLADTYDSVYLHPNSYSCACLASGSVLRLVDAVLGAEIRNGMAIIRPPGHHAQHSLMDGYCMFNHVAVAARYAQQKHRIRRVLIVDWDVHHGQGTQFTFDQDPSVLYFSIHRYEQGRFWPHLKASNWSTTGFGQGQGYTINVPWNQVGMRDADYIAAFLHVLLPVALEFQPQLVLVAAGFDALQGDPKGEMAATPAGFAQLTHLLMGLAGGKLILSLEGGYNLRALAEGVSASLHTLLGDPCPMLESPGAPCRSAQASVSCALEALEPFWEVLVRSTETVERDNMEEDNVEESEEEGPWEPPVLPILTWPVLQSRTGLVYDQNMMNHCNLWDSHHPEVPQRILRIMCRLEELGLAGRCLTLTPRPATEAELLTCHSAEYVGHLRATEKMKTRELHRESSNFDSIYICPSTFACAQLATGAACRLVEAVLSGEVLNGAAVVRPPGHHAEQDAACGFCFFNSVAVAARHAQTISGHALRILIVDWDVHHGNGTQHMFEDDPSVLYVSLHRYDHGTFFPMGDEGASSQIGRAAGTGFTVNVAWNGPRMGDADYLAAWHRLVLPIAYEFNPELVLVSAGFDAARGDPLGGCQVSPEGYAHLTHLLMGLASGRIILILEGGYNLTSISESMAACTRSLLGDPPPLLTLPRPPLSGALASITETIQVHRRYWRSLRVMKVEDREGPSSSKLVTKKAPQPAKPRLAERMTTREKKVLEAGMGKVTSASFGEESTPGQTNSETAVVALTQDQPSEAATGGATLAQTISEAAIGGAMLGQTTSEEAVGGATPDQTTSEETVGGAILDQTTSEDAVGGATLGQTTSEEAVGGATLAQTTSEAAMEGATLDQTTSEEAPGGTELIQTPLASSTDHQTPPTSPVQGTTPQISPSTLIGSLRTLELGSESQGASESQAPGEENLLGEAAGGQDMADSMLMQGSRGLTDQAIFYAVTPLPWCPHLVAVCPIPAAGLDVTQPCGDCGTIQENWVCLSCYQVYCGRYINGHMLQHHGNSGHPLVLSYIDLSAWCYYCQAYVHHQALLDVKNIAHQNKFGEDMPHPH

K562 [3] = test: Antiproliferative activity against human K562 assessed as reduction in cell viability measured after 72 hrs using alamar blue based fluorescence method; assay type: functional; conditions: K562, 72 h
Summary of the method: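 Leukemia lines grown in IMDM with penicillin/streptomycin, HL-60 with 20% FBS and K562 with 10% FBS, at 37 °C, 5% CO2. Cells in 96-well plates exposed to drug for 72 h. Alamar blue (1 mM solution) added for 5–6 h, fluorescence read at 530/590 nm.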

HCT-116 [4] = test: Antiproliferative activity against human HCT116 assessed as reduction in cell viability measured after 72 hrs using alamar blue based fluorescence method; assay type: functional; conditions: HCT-116, 72 h
Summary of the method: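 HCT116 and MCF-7 grown in McCoy's 5A with 10% FBS and penicillin/streptomycin at 37 °C, 5% CO2. Cells plated in 96-well format and exposed to drug for 72 h. Alamar blue (1 mM solution) added, incubated 5–6 h, fluorescence read at 530/590 nm.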

HL-60 = test: Potency index, ratio of IC50 of chidamide to IC50 of test compound against human HL60 cells; assay type: functional
K562 [5] = test: Potency index, ratio of IC50 of chidamide to IC50 of test compound against human K562 cells; assay type: functional
HCT-116 [6] = test: Potency index, ratio of IC50 of chidamide to IC50 of test compound against human HCT116 cells; assay type: functional
K562 [7] = test: Growth inhibition of human K562 cells assessed as cell growth inhibition at 10 uM incubated for 48 hrs by sulforhodamine B assay; assay type: functional; conditions: K562, 48 h, read-out: GI
RPMI-8226 = test: Growth inhibition of human RPMI8226 cells assessed as cell growth inhibition at 10 uM incubated for 48 hrs by sulforhodamine B assay; assay type: functional; conditions: RPMI-8226, 48 h, read-out: GI
SR = test: Growth inhibition of human SR cells assessed as cell growth inhibition at 10 uM incubated for 48 hrs by sulforhodamine B assay; assay type: functional; conditions: read-out: GI
A549 = test: Growth inhibition of human A549 cells assessed as cell growth inhibition at 10 uM incubated for 48 hrs by sulforhodamine B assay; assay type: functional; conditions: A549, 48 h, read-out: GI
EKVX = test: Growth inhibition of human EKVX cells assessed as cell growth inhibition at 10 uM incubated for 48 hrs by sulforhodamine B assay; assay type: functional; conditions: read-out: GI
NCI-H322M = test: Growth inhibition of human NCI-H322M assessed as cell growth inhibition at 10 uM incubated for 48 hrs by sulforhodamine B assay; assay type: functional; conditions: read-out: GI
NCI-H460 = test: Growth inhibition of human NCI-H460 assessed as cell growth inhibition at 10 uM incubated for 48 hrs by sulforhodamine B assay; assay type: functional; conditions: NCI-H460, 48 h, read-out: GI
COLO 205 = test: Growth inhibition of human COLO205 cells assessed as cell growth inhibition at 10 uM incubated for 48 hrs by sulforhodamine B assay; assay type: functional; conditions: COLO 205, 48 h, read-out: GI
HCC 2998 = test: Growth inhibition of human HCC2998 cells assessed as cell growth inhibition at 10 uM incubated for 48 hrs by sulforhodamine B assay; assay type: functional; conditions: HCC 2998, 48 h, read-out: GI
KM12 = test: Growth inhibition of human KM12 cells assessed as cell growth inhibition at 10 uM incubated for 48 hrs by sulforhodamine B assay; assay type: functional; conditions: KM12, 48 h, read-out: GI
SF-268 = test: Growth inhibition of human SF268 cells assessed as cell growth inhibition at 10 uM incubated for 48 hrs by sulforhodamine B assay; assay type: functional; conditions: SF-268, 48 h, read-out: GI
PC-3 = test: Growth inhibition of human PC3 cells assessed as cell growth inhibition at 10 uM incubated for 48 hrs by sulforhodamine B assay; assay type: functional; conditions: PC-3, 48 h, read-out: GI
SN12C = test: Growth inhibition of human SN12C cells assessed as cell growth inhibition at 10 uM incubated for 48 hrs by sulforhodamine B assay; assay type: functional; conditions: read-out: GI
786-0 = test: Growth inhibition of human 786-0 cells assessed as cell growth inhibition at 10 uM incubated for 48 hrs by sulforhodamine B assay; assay type: functional; conditions: 786-0, 48 h, read-out: GI
SNB-75 = test: Growth inhibition of human SNB75 cells assessed as cell growth inhibition at 10 uM incubated for 48 hrs by sulforhodamine B assay; assay type: functional; conditions: SNB-75, 48 h, read-out: GI
MDA-MB-435 = test: Growth inhibition of human MDA-MB-435 cells assessed as cell growth inhibition at 10 uM incubated for 48 hrs by sulforhodamine B assay; assay type: functional; conditions: MDA-MB-435, 48 h, read-out: GI
UACC-62 = test: Growth inhibition of human UACC62 cells assessed as cell growth inhibition at 10 uM incubated for 48 hrs by sulforhodamine B assay; assay type: functional; conditions: UACC-62, 48 h, read-out: GI
T47D = test: Growth inhibition of human T47D cells assessed as cell growth inhibition at 10 uM incubated for 48 hrs by sulforhodamine B assay; assay type: functional; conditions: read-out: GI
MCF7 = test: Growth inhibition of human MCF7 cells assessed as cell growth inhibition at 10 uM incubated for 48 hrs by sulforhodamine B assay; assay type: functional; conditions: MCF7, 48 h, read-out: GI
[8] = Metabolic stability in human liver microsomes assessed as internal clearance at 1 uM preincubated for 10 mins followed by NADPH addition measured upto 60 mins by LC-MS/MS analysis; assay type: ADME, Microsome; conditions: read-out: CLH
Summary of the method: (§2)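 Liver microsomes from male SD rat, dog or human at 0.5 mg/mL in 100 mM potassium phosphate pH 7.4 with 1 μM compound. Prewarmed 37 °C 10 min, started with 1 mM NADPH. Stopped at 0, 5, 10, 20, 40, 60 min with cold methanol containing glibenclamide internal standard; supernatant by LC–MS/MS; T1/2 and CLint derived.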

[9] = Metabolic stability in dog liver microsomes assessed as half life at 1 uM preincubated for 10 mins followed by NADPH addition measured upto 60 mins by LC-MS/MS analysis; assay type: ADME, Canis lupus familiaris, Microsome; summary of the method: as §2
[10] = Metabolic stability in rat liver microsomes assessed as half life at 1 uM preincubated for 10 mins followed by NADPH addition measured upto 60 mins by LC-MS/MS analysis; assay type: ADME, Microsome; summary of the method: as §2
[11] = AUC (0 to infinity) in Sprague-Dawley rat at 10 mg/kg, po by LC-MS/MS analysis; assay type: ADME, organism-based; design: dose 10 mg/kg, time infinity, route oral; conditions: in vivo
Summary of the method: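 Male SD rats, 199-214 g, three per route. Single iv dose of 1 mg/kg or oral dose of 10 mg/kg. About 200 μL blood drawn from the jugular vein into heparinized tubes at set times, then spun to plasma. 30 μL plasma precipitated with CH3CN containing verapamil and glibenclamide as internal standards. Plasma drug level measured by LC-MS/MS.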

Chain of Histone deacetylase 4 (Homo sapiens) (P56524 whole entry, canonical isoform): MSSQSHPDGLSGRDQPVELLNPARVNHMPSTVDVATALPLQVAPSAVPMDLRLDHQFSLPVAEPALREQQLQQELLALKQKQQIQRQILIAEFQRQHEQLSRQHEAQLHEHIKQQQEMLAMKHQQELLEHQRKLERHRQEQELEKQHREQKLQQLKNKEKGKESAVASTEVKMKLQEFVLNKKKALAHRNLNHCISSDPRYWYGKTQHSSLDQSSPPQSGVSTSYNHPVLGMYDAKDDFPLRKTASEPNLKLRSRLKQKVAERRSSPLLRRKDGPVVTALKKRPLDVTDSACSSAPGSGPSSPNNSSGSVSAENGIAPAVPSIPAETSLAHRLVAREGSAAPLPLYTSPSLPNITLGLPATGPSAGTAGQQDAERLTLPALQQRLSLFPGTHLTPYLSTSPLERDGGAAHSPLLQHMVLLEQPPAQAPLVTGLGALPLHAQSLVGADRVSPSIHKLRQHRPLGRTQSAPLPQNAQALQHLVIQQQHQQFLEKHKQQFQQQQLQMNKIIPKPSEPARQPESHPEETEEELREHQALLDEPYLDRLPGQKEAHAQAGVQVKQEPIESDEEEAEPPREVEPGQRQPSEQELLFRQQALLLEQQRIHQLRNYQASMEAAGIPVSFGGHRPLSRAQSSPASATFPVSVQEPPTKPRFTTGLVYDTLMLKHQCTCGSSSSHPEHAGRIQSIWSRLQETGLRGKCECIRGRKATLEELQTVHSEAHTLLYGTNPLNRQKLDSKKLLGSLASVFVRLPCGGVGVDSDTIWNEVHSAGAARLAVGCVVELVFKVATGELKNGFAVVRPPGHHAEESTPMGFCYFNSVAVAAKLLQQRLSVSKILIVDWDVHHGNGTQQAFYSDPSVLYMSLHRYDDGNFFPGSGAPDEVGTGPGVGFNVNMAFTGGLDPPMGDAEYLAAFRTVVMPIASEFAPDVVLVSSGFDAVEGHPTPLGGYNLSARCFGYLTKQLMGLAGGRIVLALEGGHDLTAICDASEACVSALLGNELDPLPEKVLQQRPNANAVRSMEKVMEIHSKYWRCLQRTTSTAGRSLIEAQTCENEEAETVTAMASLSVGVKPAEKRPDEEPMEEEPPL

Nc1cc(F)ccc1NC(=O)c1ccc(CNC(=O)/C=C2\NC(=O)c3ccccc32)cc1
inhibition [1]: inactive
inhibition [2]: inactive
IC50 (K562 [3]): 193 nM
IC50 (HCT-116 [4]): 432 nM
Ratio IC50 (HL-60): 5
Ratio IC50 (K562 [5]): 4
Ratio IC50 (HCT-116 [6]): 2.5
inhibition of growth at 10 µM (K562 [7]): 61.6%
inhibition of growth at 10 µM (RPMI-8226): 59.8%
inhibition of growth at 10 µM (SR): 57.6%
inhibition of growth at 10 µM (A549): 12.2%
inhibition of growth at 10 µM (EKVX): 11.7%
inhibition of growth at 10 µM (NCI-H322M): 14.2%
inhibition of growth at 10 µM (NCI-H460): 26.8%
inhibition of growth at 10 µM (COLO 205): 27.8%
inhibition of growth at 10 µM (HCC 2998): 20.4%
inhibition of growth at 10 µM (KM12): 26.9%
inhibition of growth at 10 µM (SF-268): 36%
inhibition of growth at 10 µM (PC-3): 39.4%
inhibition of growth at 10 µM (SN12C): 30.8%
inhibition of growth at 10 µM (786-0): 7.02%
inhibition of growth at 10 µM (SNB-75): 30.6%
inhibition of growth at 10 µM (MDA-MB-435): 28.8%
inhibition of growth at 10 µM (UACC-62): 57.8%
inhibition of growth at 10 µM (T47D): 58.2%
inhibition of growth at 10 µM (MCF7): 35.5%
microsomal CLint at 1 µM [8]: 4.8 µL/min/mg
half-life at 1 µM [9]: 3.35 h
half-life at 1 µM [10]: 2.02 h
AUC(0-inf) [11]: 1740 ng·h/mL

Source: ChEMBL document CHEMBL4387704, “Design, synthesis and biological evaluation of novel isoindolinone derivatives as potent histone deacetylase inhibitors” (Eur J Med Chem, 2019)
